Test results as given in article PMC8511113 (European journal of medicinal chemistry, 2021).
“Also recorded” adds a separate entry of the source.

Key:
[1] = system: MIA-induced cartilage degeneration in rat knee; assay: MIA rat model of OA via IA dosing, joint histology; format: in vivo, male Sprague Dawley rats
In short: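 Cartilage damage was induced in male Sprague Dawley rats with 2 mg MIA in 40 μl, injected into the right knee. On days 5, 12 and 19 after MIA, rats received intra-articular injections (8 per group) of vehicle, test compound (1 mg, saline suspension) or triamcinolone (0.06 mg). Naive rats (5) received no injections. Right knees were taken on day 26 for histology of the MTP, MFC, LTP and LFC surfaces and their mean. Groups were compared with vehicle by one-way ANOVA or Kruskal-Wallis with post-test, significance p<0.05.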

[2] = In-vivo single dose oral rat pharmacokinetics; settings: oral 1 mg/kg, male Lewis rats
In short: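 Male Lewis rats, 3 per group, were fasted at least 16 h before dosing, with food returned about 4 h after. A 0.5 mg/mL suspension in 0.5% methylcellulose (400 cps) was given by gavage at 1.0 mg/kg (2 mL/kg). Jugular-catheter blood (K2EDTA) was drawn pre-dose and at 0.25–24 h. Plasma was obtained at 2200xg for 10 min, refrigerated. AUC(0-inf) came from the arithmetic mean concentration–time curve.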

[3] = IA days 5, 12, 19, histology day 26, AQU-019 1 mg
[4] = IA days 5, 12, 19, histology day 26, AQU-019 1 mg, Triamcinolone 0.06 mg
[5] = IA days 5, 12, 19 after MIA, histology day 26, AQU-019 1 mg, significant

Improvement in AUC(0-infinity) over non-deuterated parent 18 [2]	Increase of AUC(0-t) over non-deuterated parent 18 [2]	Increase of Cmax over non-deuterated parent 18 [2]	SMILES	Bone resorption vs Vehicle (in words) [1, 3]	Osteophyte scores/measurement vs Vehicle (in words) [1, 3]	Cartilage degeneration / chondroprotection vs Vehicle (in words) [1, 4]	Reduction in the mean loss on the LTP and LFC vs Vehicle [1, 5]	Reduction in the mean loss, mean of all surfaces vs Vehicle [1, 5]	Reduction of osteophyte scores/measurement vs Vehicle ([1]; IA days 5, 12, 19, day 26, Triamcinolone 0.06 mg, P<0.05)	Reduction of bone resorption, overall mean vs Vehicle ([1]; IA days 5, 12, 19, day 26, Triamcinolone 0.06 mg, significant)	Cell loss vs Vehicle (in words) ([1]; IA days 5, 12, 19, histology day 26, Triamcinolone 0.06 mg)
64%	68%	17%	[2H]C([2H])(NC(=O)c1cc(C(=O)NCc2ccc(F)c(C)c2)ncn1)c1ccc(C(=O)O)cc1 [AQU-019, 4-(Dideutero-{[6-(4-fluoro-3-methyl-benzylcarbamoyl)-pyrimidine-4-carbonyl]-amino}-methyl)-benzoic acid]	trend of reduced resorption compared to Vehicle but was not statistically significant; also recorded: while reduced, was not statistically significant	no reduction in osteophyte measurement; also recorded: comparable to Vehicle control; also recorded: no effect on osteophytes measurement	significant chondroprotection	21–22%	16%	–	–	–
–	–	–	C[C@]12C=CC(=O)C=C1CC[C@H]1[C@@H]3C[C@@H](O)[C@](O)(C(=O)CO)[C@@]3(C)C[C@H](O)[C@@]12F [Triamcinolone, reference compound]	–	–	no reductions in cartilage degeneration	–	–	40–47%	43%	no significant reductions in cell loss
